Results published in paper PMC9435035 (ACS Omega, 2022).

Columns and labels:
α-glucosidase = α-glucosidase (Saccharomyces cerevisiae, UniProt P53341); assay: α-glucosidase inhibitory activity; type: biochemical; settings: read-out: glucosidase inhibition IC50 ± SEM; mean ± SEM
Balb/C mice = assay: acute toxicity study in mice; type: in vivo
In short: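 Two-phase modified Lorke protocol in Balb/C mice (20–25 g), four per group. Phase 1: control given Tween-80 (2%); other groups received oral test compound at 100, 500 or 1000 mg/kg. Phase 2: oral doses of 1250, 1500 and 2000 mg/kg. Animals observed for the first 24 h, then daily for 2 weeks for diarrhea, convulsions, lethargy, sleeping, salivation and tremors, with mortality monitored.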

[1] = system: overnight fasted normal rats; assay: oral glucose tolerance test; type: in vivo, Wistar albino rats; settings: OGTT, glucose 3 g/kg oral
[2] = system: streptozotocin-induced diabetic Wistar rats; assay: antidiabetic activity: blood glucose in STZ-induced diabetes; type: in vivo, Wistar albino rats
In short: (§1)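 Male Wistar albino rats (170–200 g, 8–10 weeks), fasted overnight, given STZ 50 mg/kg i.p. in 0.1 M citrate buffer, then 10% glucose for 3 days. Tail-vein glucose by glucometer at 72 h; >250 mg/dL counted as diabetic. Body weight and blood glucose on days 1, 7, 14, 21 and 28. Means ± SEM, one-way ANOVA with Dunnett's test.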

[3] = body weight of STZ-induced diabetic rats; type: in vivo, Wistar albino rats; settings: for body weight, day 1: day 1, in g (unit assumed); for body weight, day 7: day 7, in g (unit assumed); for body weight, day 14: day 14, in g (unit assumed); for body weight, day 21: day 21, in g (unit assumed); for body weight, day 28: day 28, in g (unit assumed)
In short: as §1

[4] = system: streptozotocin-induced diabetic Wistar rats; assay: lipid profile in streptozotocin-induced diabetes; type: in vivo, Wistar albino rats; settings: STZ-diabetic rats
In short: (§2)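 STZ-diabetic Wistar rats (n = 8 per group) received test compound at 10 or 20 mg/kg p.o., or glibenclamide 500 μg/kg p.o., once daily for 28 days; controls received vehicle. On day 28, rats were anesthetised with pentobarbital sodium (35 mg/kg) and blood was drawn by cardiac puncture. Serum ALP, SGPT, SGOT, LDL, HDL, TG, total cholesterol, creatinine and insulin were measured. Means ± SEM, one-way ANOVA with Dunnett's test.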

[5] = system: streptozotocin-induced diabetic Wistar rats; assay: serum profile; type: in vivo, Wistar albino rats; settings: STZ-diabetic rats; for (ALP) IU / (SGOT) IU / (SGPT) IU: serum
In short: as §2

Chain of α-glucosidase (P53341 whole entry): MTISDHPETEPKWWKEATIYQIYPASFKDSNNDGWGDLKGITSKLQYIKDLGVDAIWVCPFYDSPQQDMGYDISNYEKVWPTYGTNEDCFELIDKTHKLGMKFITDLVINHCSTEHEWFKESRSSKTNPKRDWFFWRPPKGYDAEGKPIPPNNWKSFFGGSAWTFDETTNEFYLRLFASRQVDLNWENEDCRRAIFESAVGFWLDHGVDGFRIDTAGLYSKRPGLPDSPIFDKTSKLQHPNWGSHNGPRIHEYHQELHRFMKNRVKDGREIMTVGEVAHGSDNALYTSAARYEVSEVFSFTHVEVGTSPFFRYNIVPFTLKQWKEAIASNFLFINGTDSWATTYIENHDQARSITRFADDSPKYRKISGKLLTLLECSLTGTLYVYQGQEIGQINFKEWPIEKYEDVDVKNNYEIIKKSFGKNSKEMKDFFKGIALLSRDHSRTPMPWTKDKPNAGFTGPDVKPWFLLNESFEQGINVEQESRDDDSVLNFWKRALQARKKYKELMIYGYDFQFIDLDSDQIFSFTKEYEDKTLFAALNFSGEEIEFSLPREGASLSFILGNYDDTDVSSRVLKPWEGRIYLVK

With “2-(4-Fluorophenyl)-4-(p-tolyl)-2,3-dihydrobenzo[b][1,5]thiazepine [13B]” the IC50 (α-glucosidase) was 3.28 ± 0.19 µM, the mortality (Balb/C mice; maximum oral dose of 2000 mg/kg (b.w.)) was “no mortality” and the “toxic effects (diarrhea, convulsions, lethargy, sleeping, salivation, tremor)” value (Balb/C mice; oral up to 2000 mg/kg, observed daily for 2 weeks) was “no toxic effects”. The “blood glucose level, 0 min” value ([1]; dose 10 mg/kg) was 104.80 ± 4.97 mg/dL, the “blood glucose level, 30 min” value ([1]; dose 10 mg/kg) was 120.04 ± 5.04 mg/dL and the “blood glucose level, 60 min” value ([1]; dose 10 mg/kg) was 118.31 ± 4.65 mg/dL. For the same substance, the “blood glucose level, 90 min” value ([1]; dose 10 mg/kg) was 109.81 ± 4.56 mg/dL, the “blood glucose level, 120 min” value ([1]; dose 10 mg/kg) was 113.93 ± 4.67 mg/dL and the “blood glucose level, 0 min” value ([1]; dose 20 mg/kg) was 103.79 ± 5.12 mg/dL. The “blood glucose level, 30 min” value ([1]; dose 20 mg/kg) was 116.81 ± 4.31 mg/dL, the “blood glucose level, 60 min” value ([1]; dose 20 mg/kg) was 114.98 ± 4.34 mg/dL and the “blood glucose level, 90 min” value ([1]; dose 20 mg/kg) was 110.21 ± 3.91 mg/dL. The “blood glucose level, 120 min” value ([1]; dose 20 mg/kg) was 110.04 ± 4.81 mg/dL, the “blood glucose level, day 1” value ([2]; 10 mg/kg p.o. once daily) was 370.81 ± 4.79 mg/dL and the “blood glucose level, day 7” value ([2]; 10 mg/kg p.o. once daily) was 289.89 ± 4.33 mg/dL. For the same substance, the “blood glucose level, day 14” value ([2]; 10 mg/kg p.o. once daily) was 200.33 ± 4.57 mg/dL, the “blood glucose level, day 21” value ([2]; 10 mg/kg p.o. once daily) was 149.30 ± 4.56 mg/dL and the “blood glucose level, day 28” value ([2]; 10 mg/kg p.o. once daily, day 28, 10 mg/kg) was 132.98 ± 4.33 mg/dL. For the same substance, the “blood glucose level, day 1” value ([2]; 20 mg/kg p.o. once daily) was 375.31 ± 5.01 mg/dL, the “blood glucose level, day 7” value ([2]; 20 mg/kg p.o. once daily) was 230.71 ± 4.88 mg/dL and the “blood glucose level, day 14” value ([2]; 20 mg/kg p.o. once daily) was 163.68 ± 4.37 mg/dL. The “blood glucose level, day 21” value ([2]; 20 mg/kg p.o. once daily) was 120.72 ± 4.11 mg/dL, the “blood glucose level, day 28” value ([2]; 20 mg/kg p.o. once daily, day 28, 20 mg/kg) was 108.42 ± 3.98 mg/dL and the “body weight, day 1” value ([3]; 10 mg/kg) was 186.6 ± 4.70. For the same substance, the “body weight, day 7” value ([3]; 10 mg/kg) was 183.4 ± 4.15, the “body weight, day 14” value ([3]; 10 mg/kg) was 186.3 ± 4.22 and the “body weight, day 21” value ([3]; 10 mg/kg) was 180.1 ± 4.12. The “body weight, day 28” value ([3]; 10 mg/kg) was 177.3 ± 4.40, the “body weight, day 1” value ([3]; 20 mg/kg) was 193.6 ± 4.21 and the “body weight, day 7” value ([3]; 20 mg/kg) was 187.2 ± 4.81. For the same substance, the “body weight, day 14” value ([3]; 20 mg/kg) was 191.1 ± 4.14, the “body weight, day 21” value ([3]; 20 mg/kg) was 187.8 ± 3.99 and the “body weight, day 28” value ([3]; 20 mg/kg) was 185.7 ± 4.79. For the same substance, the HDL ([4]; 10 mg/kg for 28 days) was 46.29 ± 2.01 mg/dL, the LDL ([4]; 10 mg/kg for 28 days) was 127.81 ± 4.39 mg/dL and the TG ([4]; 10 mg/kg for 28 days) was 142.93 ± 4.21 mg/dL. The “total CH” value ([4]; 10 mg/kg for 28 days) was 148.67 ± 4.11 mg/dL, the HDL ([4]; 20 mg/kg for 28 days) was 56.08 ± 2.63 mg/dL and the LDL ([4]; 20 mg/kg for 28 days) was 108.91 ± 4.11 mg/dL. The TG ([4]; 20 mg/kg for 28 days) was 114.81 ± 4.41 mg/dL, the “total CH” value ([4]; 20 mg/kg for 28 days) was 134.21 ± 4.77 mg/dL and the insulin level ([5]; 10 mg/kg for 28 days) was 0.696 ± 0.29 ng/mL. The serum creatinine ([5]; 10 mg/kg for 28 days) was 0.76 ± 0.39 mg/dL, the “(ALP) IU” value ([5]; 10 mg/kg for 28 days) was 208.96 ± 4.22 IU and the “(SGOT) IU” value ([5]; 10 mg/kg for 28 days) was 25.41 ± 2.18 IU. The “(SGPT) IU” value ([5]; 10 mg/kg for 28 days) was 24.76 ± 2.81 IU, the insulin level ([5]; 20 mg/kg for 28 days) was 0.705 ± 0.31 ng/mL and the serum creatinine ([5]; 20 mg/kg for 28 days) was 0.70 ± 0.33 mg/dL. For the same substance, the “(ALP) IU” value ([5]; 20 mg/kg for 28 days) was 201.80 ± 4.71 IU, the “(SGOT) IU” value ([5]; 20 mg/kg for 28 days) was 22.09 ± 2.21 IU and the “(SGPT) IU” value ([5]; 20 mg/kg for 28 days) was 22.03 ± 2.78 IU.
